Our source for the Activity, inhibition and viability values is ChEMBL document CHEMBL4304819, “Natural product pectolinarigenin exhibits potent anti-metastatic activity in colorectal carcinoma cells in vitro and in vivo” (2019).

The source made the active and inactive calls. The rule behind the calls is not given here.

For test [1], the system named is HCT-116. Nature of the test: Induction of apoptosis in human HCT116 cells assessed as necrotic cells at 40 uM after 48 hrs by Annexin V-FITC/propidium iodide staining-based flow cytometric analysis (reference value: 8.24 %). The test is classed as functional. The essentials:
(§1)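 Cells (1–2 × 10^5 per well) seeded in six-well plates 24 h, treated at 0–40 μM for 24 h or 48 h, harvested, washed twice in cold PBS, stained with Annexin V-FITC/PI and analysed by flow cytometry; early (Annexin V only) and late (Annexin V and PI) apoptotic fractions quantified; three experiments.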
For orientation: Flow cytometry measures light scatter and fluorescence of single cells or particles in a stream.

For test [2], the system named is CT26. The experiment in a line: Antiproliferative activity against mouse CT26 cells assessed as inhibition of cell viability up to 40 uM by MTT assay. Format: functional, cell-based. Conditions: TDE = time-dependent effect. The essentials: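 Exponentially growing cells (2–6 × 10^3 per well) seeded in 96-well plates for 24 h, then exposed to 0, 2.5, 5, 10, 20, 40 µM for 24, 48 and 72 h. MTT (5 mg/mL stock) added 2–4 h at 37 °C; formazan dissolved in DMSO, absorbance at 570 nm. Three independent experiments.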

In test [3] the test system is CT26. Nature of the test: Antitumor activity against mouse CT26 cells allografted in Balb/c mouse assessed as inhibition of Ki-67 positive cells in tumour tissue at 25 to 50 mg/kg, ip administered daily for 14 days starting from 6 days post implantation by immunohistochemical analysis. The test is classed as functional, organism-based. The essentials: (§2)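 Female BALB/c mice (6–8 weeks) injected ip with 5 × 10^5 CT26 cells; from day 6, randomized (eight per group) to ip vehicle, 25 or 50 mg/kg once daily for 14 days. Abdominal circumference and body weight every 3 days; abdominal nodules counted by eye and weighed; spleens assessed; paraffin tumour sections immunostained (Ki-67, MMP-9, p-Stat3) with DAB detection.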

Test [4] has as its system CT26. The experiment in a line: Induction of apoptosis in mouse CT26 cells assessed as viable cells at 40 uM after 48 hrs by Annexin V-FITC/propidium iodide staining-based flow cytometric analysis (reference value: 88.9 %). Particulars: CT26, 48 h, read-out: Activity. The test is classed as functional. The method in brief: (§3)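 CT26 cells seeded at 1–2 × 10^5 per well in six-well plates for 24 h, then exposed to PEC (0–40 μM) for 24 or 48 h. Cells harvested, washed twice in cold PBS, stained with Annexin V-FITC/PI and read by flow cytometry. Early apoptotic = Annexin V+ only; late apoptotic = Annexin V+/PI+. Mean ± SD of three experiments.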

The subject of test [5] is CT26. Nature of the test: Inhibition of colony formation in mouse CT26 cells assessed as reduction in number of colonies up to 40 uM incubated for 24 hrs supplemented with fresh medium containing compound every 3 days for 12 days by crystal violet staining-based microscopic analysis. The test is classed as functional, cell-based. The essentials: (§4)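 400–800 cells per well seeded in 6-well plates; after 24 h, PEC (0–40 μM) added. Medium with or without compound replaced every three days for 12 days. Colonies washed in cold PBS, fixed in methanol, stained 15 min with 0.5% crystal violet and counted under a microscope. Mean ± SD of three experiments.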

Test [6] relates to HCT-116. Nature of the test: Induction of apoptosis in human HCT116 cells assessed as viable cells at 10 uM after 48 hrs by Annexin V-FITC/propidium iodide staining-based flow cytometric analysis (reference value: 86.7 %). Format: functional. Particulars: HCT-116, 48 h, read-out: Activity. The essentials: as §1
For test [7], the system named is CT26. Nature of the test: Induction of apoptosis in mouse CT26 cells assessed as increase in cleaved caspase-3 expression after 48 hrs by Western blot analysis. Format: functional, cell-based. The method in brief:
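CT26 cells exposed 48 h to PEC at 0, 10, 20 and 40 μM, washed twice in cold PBS, lysed in RIPA. Protein measured by Lowry and equalized, run on SDS-PAGE, blotted to PVDF. Blocked 1 h at 37 °C, primary antibodies (Bax, Bcl-2, pro-caspase-3, cleaved caspase-3) overnight at 4 °C, secondary 1 h, ECL detection, densitometry.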
Background: A western blot detects proteins with antibodies after separation by electrophoresis.

The subject of test [8] is HCT-116. The experiment in a line: Induction of apoptosis in human HCT116 cells assessed as late apoptotic cells at 40 uM after 48 hrs by Annexin V-FITC/propidium iodide staining-based flow cytometric analysis (reference value: 3.87 %). Format: functional. The method in brief:
as §1

Test [9] deals with SW48. The experiment in a line: Inhibition of colony formation in human SW48 cells assessed as reduction in number of colonies up to 40 uM incubated for 24 hrs supplemented with fresh medium containing compound every 3 days for 12 days by crystal violet staining-based microscopic analysis. Format: functional, cell-based. The method in brief: as §4
The test system of test [10] is CT26. The experiment in a line: Antimetastatic activity against mouse CT26 cells allografted in Balb/c mouse assessed as increase in infiltration of CD8+ T cells in blood at 50 mg/kg, ip administered daily for 14 days starting from 6 days post implantation flow cytometric analysis (reference value: 1.35 %). Format: functional.
For test [11], the system named is CT26. Nature of the test: Induction of apoptosis in mouse CT26 cells assessed as appearance of condensed nuclei up to 40 uM after 48 hrs by Hoechst 33258 staining-based fluorescent microscopic analysis. The test is classed as functional, cell-based. The method in brief:
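Cells (1–2 × 10^5 per well) plated on 18-mm coverslips in six-well plates for 24 h, treated at various concentrations for 48 h, washed with cold PBS, fixed 15 min in 4% paraformaldehyde, stained with Hoechst 33258 (5 μg/ml); condensed/fragmented nuclei scored by fluorescence microscopy (10×); stained positive cells, mean ± SD of three experiments.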

Test [12] has as its system HCT-116. The experiment in a line: Anticlonogenic activity against human HCT116 cells assessed as reduction in colony formation up to 40 uM incubated for 24 hrs supplemented with fresh medium containing compound every 3 days for 12 days by crystal violet staining-based microscopic analysis. Format: functional, cell-based. The method in brief:
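Cells seeded at 400–800 per well in 6-well plates; after 24 h, treated with 0–40 μM in fresh medium (with or without compound) replaced every three days for 12 days. Colonies fixed in methanol, stained with 0.5% crystal violet for 15 min and counted by microscope; reported as surviving colonies, mean ± SD of three experiments.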

Test [13] concerns HCT-116. Nature of the test: Induction of apoptosis in human HCT116 cells assessed as increase in Bax protein expression up to 40 uM after 48 hrs by Western blot analysis. The test is classed as functional, cell-based. The essentials:
(§5)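 Cells treated 48 h at 0, 10, 20 and 40 μM, washed in cold PBS, lysed in RIPA; protein equalized by Lowry assay, resolved by SDS-PAGE, transferred to PVDF, blocked 1 h at 37 °C, primary antibody overnight at 4 °C, secondary 1 h, ECL detection, densitometry. β-actin loading control.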

Test [14] deals with CT26. The experiment in a line: Induction of apoptosis in mouse CT26 cells assessed as necrotic cells at 40 uM after 48 hrs by Annexin V-FITC/propidium iodide staining-based flow cytometric analysis (reference value: 1.80 %). Format: functional. The method in brief:
as §3

The subject of test [15] is HCT-116. The experiment in a line: Induction of apoptosis in human HCT116 cells assessed as decrease in Bcl-2 protein expression up to 40 uM after 48 hrs by Western blot analysis. Format: functional, cell-based. The essentials:
as §5

In test [16] the test system is CT26. Nature of the test: Induction of apoptosis in mouse CT26 cells assessed as viable cells at 20 uM after 48 hrs by Annexin V-FITC/propidium iodide staining-based flow cytometric analysis (reference value: 88.9 %). The test is classed as functional. Conditions: CT26, 48 h, read-out: Activity. The method in brief:
as §3

The test system of test [17] is CT26. Nature of the test: Antimetastatic activity against mouse CT26 cells allografted in Balb/c mouse assessed as reduction in weight of tumour nodules weight at 50 mg/kg, ip administered daily for 14 days starting from 6 days post implantation. Format: functional, organism-based. The essentials:
as §2

In test [18] the test system is HCT-116. Nature of the test: Induction of apoptosis in human HCT116 cells assessed as necrotic cells at 20 uM after 48 hrs by Annexin V-FITC/propidium iodide staining-based flow cytometric analysis (reference value: 8.24 %). Format: functional. The method in brief:
as §1

Test [19] relates to CT26. Nature of the test: Antimetastatic activity against mouse CT26 cells allografted in Balb/c mouse assessed as reduction in splenomegaly at 25 to 50 mg/kg, ip administered daily for 14 days starting from 6 days post implantation. Format: functional, organism-based. The essentials:
as §2

On to `COc1ccc(-c2cc(=O)c3c(O)c(OC)c(O)cc3o2)cc1` [PECTOLINARIGENIN], for which the Activity in test [1] was 7.17%; in test [7] it was “Dose-dependent effect”; in [8] it was 9.67%; in test [10], 4.17%; in test [14], 3.09%; in test [18], 4.55%. For the same compound, the inhibition result in [2] is “Tde”. Moreover, the inhibition result in [3], in [5], in test [9] and in test [12] was “Active” each time. For the same compound, in test [4], the viability at 40 µM is 67.3%. Also, in test [6], the viability at 10 µM is 85.1%. In addition, the result in [11], in test [13], in [15], in [17] and in test [19] was Active. The viability at 20 µM in test [16] was determined as 77.5%.
